From ChEMBL document CHEMBL4831487, “Fragment-based drug design targeting syntenin PDZ2 domain involved in exosomal release and tumour spread” (Eur J Med Chem, 2021)
Active and inactive are the calls of the source. The rule behind the calls is not given here.

Tests used:
[1] = target: Syntenin-1/Syndecan-2 (Homo sapiens) (UniProt O00560+P34741); assay: Inhibition of recombinant human full-length GST-tagged syntenin-1/Syndecan-2 complex interaction expressed in Escherichia coli ER2566 at 400 uM measured after 16 hrs by HTRF assay
Procedure, shortened: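 GST-syntenin-1 full length expressed in E. coli ER2566 (0.4 mM IPTG, overnight at 30 °C), purified on GSTrap; HTRF binding to syndecan-2. Compounds at 400 μM, single well, plates spun then incubated 16 h at 4°C. Excitation 337 nm, emission 665/620 ratio; % inhibition from DMSO-only max and no-protein min signals.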

Syntenin-1/Syndecan-2 [2] = target: T1, Syntenin-1/Syndecan-2 (Homo sapiens, UniProt O00560); assay: Inhibition of recombinant human full-length GST-tagged syntenin-1/Syndecan-2 complex interaction expressed in Escherichia coli ER2566 measured after 16 hrs by HTRF assay
Procedure, shortened: (§1)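 HTRF assay of E. coli ER2566-expressed GST-syntenin-1 full length binding to syndecan-2; serial DMSO dilutions of compound in triplicate, 16 h at 4°C after spin. 665/620 nm ratio (excitation 337 nm) converted to % inhibition versus DMSO-only and no-protein controls to derive IC50; for line 4, buffer contained 0.01% NP40.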

Syntenin-1/Syndecan-2 [3] = target: T1, Syntenin-1/Syndecan-2; assay: Inhibition of recombinant human full-length GST-tagged syntenin-1/Syndecan-2 complex interaction expressed in Escherichia coli ER2566 in presence of NP40 detergent measured after 16 hrs by HTRF assay; procedure, shortened: as §1
MCF7 [4] = assay: Down regulation of flotillin-1 level in human MCF7 cells at 100 uM measured after 16 hrs by Western blot analysis; format: functional, cell-based
Procedure, shortened: (§2)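 MCF-7 cells (DMEM-F12, 10% FCS, 37°C, 5% CO2) treated at 100 μM or DMSO 0.2% vehicle for 16 h in medium with 10% exosome-depleted FCS. Exosomes isolated from medium by sequential centrifugation at 4 °C (500 g, 10,000 g, 100,000 g pellet, PBS wash); loading normalized to parent cell number. SDS-PAGE western blot; mean signal relative to vehicle, N independent experiments, one-way ANOVA with Tukey posttest.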

MCF7 [5] = assay: Down regulation of syntenin-1 level in human MCF7 cells at 100 uM measured after 16 hrs by Western blot analysis; format: functional, cell-based; procedure, shortened: as §2

T1 sequence (O00560 whole entry): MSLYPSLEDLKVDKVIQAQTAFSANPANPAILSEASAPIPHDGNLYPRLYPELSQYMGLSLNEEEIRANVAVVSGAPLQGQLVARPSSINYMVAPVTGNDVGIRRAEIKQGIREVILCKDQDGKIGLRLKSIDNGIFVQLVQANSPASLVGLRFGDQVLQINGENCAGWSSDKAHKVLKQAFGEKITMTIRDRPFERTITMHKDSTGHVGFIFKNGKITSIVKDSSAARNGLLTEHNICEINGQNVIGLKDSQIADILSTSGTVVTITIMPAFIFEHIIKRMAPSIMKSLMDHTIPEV
T1 sequence (P34741 whole entry, further chain): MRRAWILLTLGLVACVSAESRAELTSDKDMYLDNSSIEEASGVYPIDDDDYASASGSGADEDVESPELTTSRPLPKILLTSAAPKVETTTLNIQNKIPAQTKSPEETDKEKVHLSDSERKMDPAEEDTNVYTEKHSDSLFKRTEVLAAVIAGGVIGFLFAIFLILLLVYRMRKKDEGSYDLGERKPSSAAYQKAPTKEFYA

| SMILES | inhibition [1] | IC50 (Syntenin-1/Syndecan-2 [2]) | further results |
| --- | --- | --- | --- |
| CC(C)[C@H](NC(=O)CCCc1ccccc1)C(=O)O | 9% | – | – |
| CC(C)[C@H](NC(=O)CCSc1ccc(Cl)cc1)C(=O)O | 94% | 33 µM | IC50 (Syntenin-1/Syndecan-2 [3]): 45 µM; Activity (MCF7 [4]): inactive; Activity (MCF7 [5]): Active |
| CC(C)[C@H](NC(=O)CCSc1ccc(-c2cccc(O)c2)cc1)C(=O)O | – | > 200 µM | – |
| CC(=O)Nc1ccc(-c2ccc(SCCC(=O)N[C@H](C(=O)O)C(C)C)cc2)cn1 | – | 177 µM | – |
| CC(C)[C@H](NC(=O)CCSc1ccc(-c2cccc(S(N)(=O)=O)c2)cc1)C(=O)O | – | 78 µM | – |
| COCCOc1ccc(-c2ccc(SCCC(=O)N[C@H](C(=O)O)C(C)C)cc2)cn1 | – | 112 µM | – |
| CC(C)[C@H](NC(=O)CCSc1ccc(-c2ccc(S(=O)(=O)N3CCCCC3)cc2)cc1)C(=O)O | – | > 200 µM | – |
| O=C(CCSc1ccc(Cl)cc1)N[C@@H](Cc1ccccc1)C(=O)O | 0% | – | – |
| O=C(CCOc1ccc(Cl)cc1)N[C@@H](Cc1ccccc1)C(=O)O | 1% | – | – |
| C[C@H](NC(=O)CCSc1ccc(Cl)cc1)C(=O)O | 56% | – | – |
| CC(C)[C@H](NC(=O)CCOc1ccc(Cl)cc1)C(=O)O | 31% | – | – |
| CC(C)[C@H](NC(=O)CCOc1ccccc1)C(=O)O | 0% | – | – |
| C[C@H](NC(=O)CCOc1ccccc1)C(=O)O | 11% | – | – |
| CC(C)[C@H](NC(=O)CCSc1ccc(-c2cccc(CO)c2)cc1)C(=O)O | – | 96 µM | – |
| C[C@H](NC(=O)COc1ccccc1)C(=O)O | 0% | – | – |
| C[C@H](NC(=O)CCSc1ccccc1)C(=O)O | 19% | – | – |

More lines, main results first:

| inhibition [1] | IC50 (Syntenin-1/Syndecan-2 [2]) | SMILES | further results |
| --- | --- | --- | --- |
| – | > 200 µM | CC(C)[C@H](NC(=O)CCSc1ccc(-c2ccc(CCC(=O)O)cc2)cc1)C(=O)O | – |
| 0% | – | C[C@H](NC(=O)CSc1ccccc1)C(=O)O | – |
| 7% | – | CC(C)[C@H](NC(=O)COc1ccccc1)C(=O)O | – |
| 76% | – | CC(C)[C@H](NC(=O)CCSc1ccccc1)C(=O)O | – |
| – | 47 µM | CC(C)[C@H](NC(=O)CCSc1ccc(Br)cc1)C(=O)O | IC50 (Syntenin-1/Syndecan-2 [3]): 51 µM; Activity (MCF7 [4]): inactive; Activity (MCF7 [5]): Active |
| 6% | – | C[C@H](NC(=O)CCOc1ccc(Cl)cc1)C(=O)O | – |
| 16% | – | CC(C)[C@H](NC(=O)COc1ccc(Cl)cc1)C(=O)O | – |
| – | 7.4 µM | CC(C)[C@H](NC(=O)CCSc1ccc(-c2ccc(OS(C)(=O)=O)cc2)cc1)C(=O)O | IC50 (Syntenin-1/Syndecan-2 [3]): 204 µM |
| 25% | – | C[C@H](NC(=O)CSc1ccc(Cl)cc1)C(=O)O | – |
| 20% | – | CC(C)[C@H](NC(=O)CSc1ccccc1)C(=O)O | – |
| 0% | – | O=C(CCSc1ccccc1)N[C@@H](Cc1ccccc1)C(=O)O | – |
| 0% | – | C[C@H](NC(=O)COc1ccc(Cl)cc1)C(=O)O | – |
| 0% | – | O=C(CCOc1ccccc1)N[C@@H](Cc1ccccc1)C(=O)O | – |
| – | 69 µM | CC(C)[C@H](NC(=O)CCSc1ccc(-c2ccc(CNC(=O)OC(C)(C)C)cc2)cc1)C(=O)O | – |
| 56% | – | CC(C)[C@H](NC(=O)CSc1ccc(Cl)cc1)C(=O)O | IC50 (Syntenin-1/Syndecan-2 [3]): 864 µM |
